Results collected from several papers.
Compare with care: the assays were run in different laboratories.
Target: Interleukin-1 receptor-associated kinase 4 (IRAK4, Homo sapiens, UniProt Q9NWZ3)

Cc1ccc(Nc2nccc(N(C)c3ccc4c(C)n(C)nc4c3)n2)cc1S(N)(=O)=O — remaining activity (enzyme activity; inhibitor; 0.5 µM): 98.4%
CC1=C(C#N)C(c2ccc3c(c2)c(NC(=O)c2ccccc2C)nn3C)C(C#N)=C(C)N1 — remaining binding (cell-free assay; competition with immobilised ligand; 1 µM): 7.5%
CNC(=O)c1cc(Oc2ccc(NC(=O)Nc3ccc(Cl)c(C(F)(F)F)c3)cc2)ccn1 — remaining signal (cell-free assay; 0.5 µM): 99.6%
FC(F)(F)Oc1cccc(-c2cnc3ccc(-c4ccncc4)nn23)c1 — activity vs control (enzyme activity; inhibitor; radiometric; 5 µM): 10%
CNc1cccc2cc(C(=O)Nc3ccc(C(=O)O)cc3)c(=O)[nH]c12 — inhibition (enzyme activity; inhibitor; 10 µM): 7.7%
CN1CC(Oc2cnc(C#N)cc2-c2ccn3nc(NC(=O)C4CC4)cc3c2)C1 — inhibition (enzyme activity; inhibitor; 1 µM): 1%
COc1cc2ncnc(Nc3ccc(Oc4ccccc4)c(C)c3C)c2cc1OC — inhibition (enzyme activity; inhibitor; 1 µM): -4%
Cc1nccc(COC(=O)N2C[C@@H]3[C@@H](CNC(=O)c4ccc5[nH]nnc5c4)[C@@H]3C2)n1 — remaining binding (cell-free assay; competition with immobilised ligand; 1 µM): 87%
F[C@@H]1CCN(c2nccc(-c3cnn4ncccc34)n2)C1 — remaining binding (binding; 1 µM): 100%
N#CCCc1ccc2c(c1)-c1[nH]c3ccc([N+](=O)[O-])cc3c1CC(=O)N2 — remaining signal (cell-free assay; 0.5 µM): 155%
FC(F)c1nc2ccccc2n1-c1nc(N2CCOCC2)nc(N2CCOCC2)n1 — remaining activity (enzyme activity; inhibitor; 10 µM): 102%
C=CC(=O)Nc1cc(Nc2nccc(Nc3cc(Cl)c(F)cc3C(C)(C)O)n2)c(OC)cc1N1CC[C@@H](N(C)C)C1 — inhibition (enzyme activity; inhibitor; 1 µM): 24%
Cn1c(=O)n(-c2ccc(C(C)(C)C#N)cc2)c2c3cc(-c4cnc5ccccc5c4)ccc3ncc21 — remaining activity (enzyme activity; inhibitor; 10 µM): 78%
COc1cc(Nc2cnc(C#N)c(O[C@H](C)CN(C)C)n2)ncc1-c1cnn(C)c1 — remaining activity (enzyme activity; inhibitor; radiometric; 10 µM): 25%
C[C@@]1(Cc2ccc(C#N)cc2)C(=O)N(c2cc(Cl)cc(Cl)c2)c2ncc(C(=O)NC3(c4nc(C5CCC5)no4)CC3)n21 — remaining binding (cell-free assay; competition with immobilised ligand; 1 µM): 100%
CCN(CC)CCNC(=O)c1c(C)[nH]c(/C=C2\C(=O)Nc3ccc(F)cc32)c1C — inhibition (enzyme activity; inhibitor; 0.3 µM): 28%
Nc1cnc(N2CCc3cc(S(=O)(=O)Nc4c(F)cc(Cl)cc4F)cc(N4CCCC4=O)c32)nc1 — remaining binding (cell-free assay; competition with immobilised ligand; 1 µM): 100%
CN(C)C1CCN(CC#Cc2nn(C3CCCC3)c3nc(NCc4ccccc4)ncc23)C1 (stereo not shown) — inhibition (enzyme activity; inhibitor; FRET; 0.1 µM): 0%
CS(=O)(=O)Nc1cccc(-c2csc(NC(=O)CSc3nc4nccnc4c(=O)n3CCc3ccccc3)n2)c1 — inhibition (enzyme activity; inhibitor; 10 µM): 7%
Cc1cnc(NC2CCOCC2)nc1-n1cnc(C(=O)NC(CN)c2cc(F)cc(Cl)c2)c1 (stereo not shown) — remaining activity (enzyme activity; inhibitor; radiometric; 1 µM): 104%
CC(=O)Nc1c(C(C)=O)c(=O)n(C)c2nc(-c3ccc(Cl)cc3Cl)c(-c3ccc(Cl)cc3)cc12 — remaining binding (cell-free assay; competition with immobilised ligand; 1 µM): 100%
CC(C)(C)c1nc(-c2cccc(NS(=O)(=O)c3c(F)cccc3F)c2F)c(-c2ccnc(N)n2)s1 — remaining activity (enzyme activity; inhibitor; radiometric; 1 µM): 103%
N#Cc1ccc(Nc2ccc3[nH]c(=O)[nH]c3c2)c(Cl)c1 — remaining binding (cell-free assay; competition with immobilised ligand; 1 µM): 100%
CSc1nc(C)c(-c2ccnc(Nc3ccc(N4CCOCC4)cc3)c2)[nH]1 — inhibition (enzyme activity; inhibitor; 10 µM): 45.8%
Cc1ccc(C(=O)NCc2ccsc2)cc1C#Cc1cn(C(C)C)c2ncnc(N)c12 — activity vs control (enzyme activity; inhibitor; 1 µM): 88%
N#CC1(c2ccccn2)CCN(Cc2cc(C(=O)N3CCCC3)c(=O)n3ccccc23)CC1 — remaining binding (cell-free assay; competition with immobilised ligand; 1 µM): 100%
Cc1ccc(C(=O)Nc2ccc(CN3CCN(C)CC3)c(C(F)(F)F)c2)cc1C#Cc1cnc2cccnn12 — remaining activity (enzyme activity; inhibitor; 23.5 nM): 91%
O=C(Nc1cnn(-c2csc(C(=O)NC3COC3)c2)c1)Nc1c(F)cccc1Cl — remaining activity (enzyme activity; inhibitor; 5 µM): 97.8%
Oc1cccc(-c2nc(N3CCOCC3)c3oc4ncccc4c3n2)c1 — remaining signal (cell-free assay; 0.5 µM): 104%
Cc1sc(C(=O)NC2COC2)cc1-n1cc(NC(=O)Nc2c(F)cccc2Cl)cn1 — remaining activity (enzyme activity; inhibitor; 10 µM): 103%
CNC(=O)c1ccc(Nc2ncc(C(F)(F)F)c(NCc3nccnc3N(C)S(C)(=O)=O)n2)cc1 — remaining binding (cell-free assay; competition with immobilised ligand; 0.1 µM): 92%
